CHOP UPR activ: apoptotic UPR (CHOP) activation. activation, % at 10 µM. 0.34% of 330,000 active. CHO-CHOP luciferase reporter, luminescence; percent of tunicamycin response over DMSO baseline;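 active = at 10 µM dose, activation of 40% or more, normalized to positive control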;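 also: 100% = tunicamycin at 10 µg/mL and 0% = DMSO alone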
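assay system = CHO CHOP reporter cells | amount = 500 CHO-CHOP cells per well | buffer or medium = F12 with 10% FBS | incubation = 16-18 h cell attachment, then 6 h compound exposure, 37 °C | detection = luminescence read with Steady-Glo | read-out = percent activation relative to tunicamycin control | controls = tunicamycin high control, DMSO low control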
UPR XBP1 act: adaptive UPR (XBP1) activation. CHO-XBP1 luciferase reporter, IRE1-XBP1 UPR activation, luminescence; percent of tunicamycin response, DMSO as zero. activation, % at 20 µM. 0.33% of 330,000 active. AID 463104;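 active = versus positive control, 20 µM dose yields 30% or more activation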;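 also: 100% = tunicamycin at 10 µg/mL and 0% = DMSO only wells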
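Assay system: CHO-XBP1 luciferase reporter cells; Schedule: 6 h treatment, 37 °C; Detection: glow luminescence from Steady-Glo reagent; Benchmarks: high control tunicamycin 10 µg/mL final, low control DMSO vehicle only.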
aDG glyco act: alpha-DG glycosylation activation; Pro5-aDG cells, alpha-DG glycosylation AlphaScreen (IIH6); 0% Pro5, 100% B10-LARGE cell signal; activation, % at 10 µM; 0.22% of 360,000 active; AID 624168;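 active = activation of at least 8% versus controls, or a plate z-score of at least 8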;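 also: Pro5 are CHO cells carrying HIG-tagged alpha-DG that lacks glycosylation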
CHOP inhibitor: inhibitors of CHOP induction in ER stress response. CHO-K1 CHOP-promoter luciferase, tunicamycin-induced, 15-18 h. inhibition, % at 10 µM. 3.8% of 220,000 active;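 active = compounds that reduced the stress-induced luciferase reporter signal by more than about 70% of percent inhibition, limit read from the data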;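 also: 0% = tunicamycin plus vehicle and 100% = wells without tunicamycin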
NR3A LBD binder: NR3A (human) ligand-binding domain modulation; NR3A LBD differential scanning fluorimetry, Tm shift; 0% = protein alone, 100% = glycine-bound protein; Tm shift relative to glycine control, % at 25 µM; 2.5% of 340,000 active; AID 1259313;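 active = melting temperature shift of at least 10% of the positive control shift, at one fixed dose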
MPTP block: inhibitors of mitochondrial permeability transition pore; isolated mouse mitochondria, Ca2+ swelling absorbance, 30 min; inhibition, % at 10 µM; 1.4% of 360,000 active;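 active = inhibition of 50% or more, scaled per plate between neutral and stimulator controls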;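 also: 0% = DMSO wells given calcium and 100% = 1 mM EGTA wells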
MPTP counter: membrane potential counter-screen of mitochondrial pore inhibitors; shares compounds with MPTP block; isolated mitochondria, Rhodamine 123 fluorescence; inhibition, % at 10 µM; 78% of 5,000 active; in the data active = inhibition above about 22%;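 also: 0% = DMSO vehicle and 100% = positive control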
Starred values were filed as active, the others as inactive; nt = no result shown. Hits are enriched below; roughly 5.6% of the tested compounds scored in any of these assays.

SMILES | CHOP UPR activ | UPR XBP1 act | aDG glyco act | CHOP inhibitor | NR3A LBD binder | MPTP block | MPTP counter
COc1ccc(OCC(=O)Nc2ccc(C(=O)Nc3ccccc3C(=O)O)cc2)cc1 | 1 | -2 | 0 | nt | 1 | 2 | nt
Cc1cc(C)n(C(=O)c2sc3cc(F)ccc3c2Cl)n1 | 1 | 0 | nt | 20 | nt | nt | nt
c1csc(CNc2nc(NCC3CCCCC3)c3sccc3n2)c1 | nt | nt | 1 | nt | nt | 51* | 91*
COc1ccc(NC(=S)Nc2ccccc2)cc1 | 2 | -1 | 0 | -20 | -5 | 2 | nt
Cc1cc(C)n2c(Nc3ccc4c(c3)OCCO4)c(CC(C)C)nc2n1 | nt | nt | 1 | nt | nt | 0 | nt
Cc1ccc2c(c1)[nH]c1c(N3CCN(Cc4ccccc4)CC3)ncnc12 | 4 | -6 | 4 | nt | -13 | 68* | 80*
COCOCCn1cc(CN2CCS(=O)(=O)N(Cc3ccc(-c4ccc(Cl)nc4)cc3)C(C(C)C)C2=O)nn1 (stereo unspecified) | nt | nt | 0 | nt | nt | -3 | nt
COc1ccc2c(c1)[nH]c1c(N3CCN(Cc4ccc5c(c4)OCO5)CC3)ncnc12 | 8 | 6 | 5 | 75* | -10 | 88* | 91*
Nc1[nH]c(C(=O)c2ccccc2)c(-c2ccccc2Br)c1C(=O)NCCc1ccc(Cl)cc1Cl | nt | nt | 0 | nt | nt | 1 | nt
CC(C)(C)c1nc(N2CCN(C(=O)c3ccco3)CC2)c2nnn(Cc3ccccc3)c2n1 | 0 | -1 | 1 | 76* | -5 | 54* | 69*
O=C(NC(NC(=S)Nc1c(Cl)cccc1Cl)C(Cl)(Cl)Cl)OCc1ccccc1 (stereo unspecified) | 0 | 0 | 1 | -31 | 17* | 100* | 67*
O=c1/c(=C/c2ccc(O)c([N+](=O)[O-])c2)sc2nc3ccccc3n12 | nt | nt | 0 | -15 | 9 | 66* | 30*
c1ccc(Nc2nc(NCc3ccco3)c3ccccc3n2)cc1 | 18 | 21 | 0 | 47 | 1 | 76* | 91*
N#Cc1cccc(C#N)c1Oc1ccc(S(=O)(=O)Nc2ccc(Cl)cc2)cc1 | 0 | -3 | 0 | 48 | 10* | 77* | 45*
O=C(c1ccccc1)c1cnc(Nc2ccc(Cl)c(Cl)c2)s1 | 4 | 0 | 0 | 59 | 29* | 62* | 44*
O=C1S/C(=C\c2ccc(O)c([N+](=O)[O-])c2)C(=O)N1Cc1cccc([N+](=O)[O-])c1 | 0 | 3 | 0 | 7 | 3 | 100* | 61*
Cn1c(SC(C(=O)Nc2ccc(F)cc2)c2ccccc2)nc2ccccc21 (stereo unspecified) | 2 | 0 | 0 | 23 | 3 | 64* | 66*
Cc1[nH]n(-c2ccccc2)c(=O)c1/C=N/N1CCOCC1 | 2 | -1 | 0 | 5 | 0 | 2 | nt
CCN1CCN(c2ccc(S(=O)(=O)N3CCCCC3)cc2NC(=O)/C=C/c2ccc([N+](=O)[O-])cc2)CC1 | 5 | 4 | 0 | nt | -4 | -1 | nt
COCc1nnc(NC(=O)c2c(-c3c(Cl)cccc3Cl)noc2C)s1 | -2 | -3 | 0 | nt | -3 | 0 | nt
CCCn1c(N)c(N(CCOC)C(=O)COC(=O)COc2c(C)cc(C)cc2C)c(=O)[nH]c1=O | nt | nt | 0 | nt | nt | 0 | nt
CCCCC(CC)CNC(=O)C(Cc1ccccc1)NS(=O)(=O)c1ccc2c(c1)CCC(=O)N2 (stereo unspecified) | 0 | -3 | 0 | 34 | 0 | 2 | nt
Cc1ccc(S(=O)(=O)N2[C@H](c3cccc(Cl)c3)CC(=O)[C@@H]3CN(S(=O)(=O)c4ccccc4C)[C@H](c4ccc(Cl)cc4)C[C@@H]32)cc1 | nt | nt | 1 | nt | nt | 81* | 69*
C[C@@H](c1ccccc1)N1C[C@H](COCc2ccccc2)Oc2cc(N3CC[C@@H](O)C3)ccc2S1(=O)=O | nt | nt | 0 | nt | nt | 1 | nt
O=C(Nc1cccc(Cl)c1)Nc1nccs1 | 6 | 6 | 0 | -22 | 31* | 72* | 92*
CCCNC(=O)c1cc(S(=O)(=O)N2CCc3ccccc32)cn1C | -3 | -3 | 2 | nt | 2 | 71* | 44*
O=C1c2cccc3c(N4CCCCC4)ccc(c23)C(=O)N1CCO | 8 | 9 | 0 | -35 | 2 | 0 | nt
